# Screening results: PubChem, The Scripps Research Institute Molecular Screening Center
# Sampled rows, rich in hits. Any-hit rate of the full collection: about 1.9%.
# PLC-gamma1 inh = blocks human PLC-gamma1 enzyme activity. P19174. AID 720700. 370,000 compounds, 0.84% hits. purified PLC-gamma1, fluorogenic substrate, fluorescence. inhibition, % at 12.2 µM
# HGIII-sPLA2 inh = Inhibits HGIII-sPLA2 liposome hydrolysis, primary screen | 370,000 compounds, 0.56% hits | inhibition, % at 12.2 µM | QFRET BODIPY PC-A2 liposome hydrolysis, fluorescence;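 active = inhibition above mean plus 3 SD of compounds lying within the high and low control bounds, cut at about 19% in these data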;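 note: 0% = median of test compound wells and 100% = no enzyme DMSO wells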
# PLCb3 inh = blocks human PLC-beta3 enzyme activity. AID 720704. 370,000 compounds, 0.18% hits. inhibition, % at 12.2 µM. Purified PLC-beta3, fluorogenic substrate, fluorescence. Q01970; in the data active = inhibition above about 11%;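 note: 0% = median of compound wells on plate and 100% = full blocker control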
# Tb MetRS inh = blocks T. brucei methionyl-tRNA synthetase activity; AID 624268; purified T. brucei MetRS, ATP depletion, Kinase-Glo luminescence; 360,000 compounds, 0.4% hits; inhibition, % at 11.9 µM;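 active = inhibition above a per-plate cutoff of the control wells' mean inhibition plus 3 SD, cut at about 5.5% in these data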;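 note: 0% = DMSO wells median and 100% = median of wells with control inhibitor compound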
#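 Measured by: Kinase-Glo luciferase luminescence reporting remaining unconsumed ATP. Material: purified T. brucei MetRS enzyme. Doses: 11.9 µM compound single dose, 0.9% DMSO. Medium: HEPES buffer containing pyrophosphatase, BSA, spermine, DTT. Times: 15 min preincubation, 2 h reaction, all 25 °C. Reagent: methionine, ATP and bulk E. coli tRNA.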
# PLCg1 ctr = inhibits human PLC-gamma1 in PLC-beta3 counter-screen; shares compounds with PLC-gamma1 inh; purified PLC-gamma1, fluorogenic substrate, fluorescence; inhibition, % at 12.3 µM; 3,300 compounds, 3.1% hits; AID 743258
# PLCbeta3 conf = confirmation of human PLC-beta3 inhibitors; shares compounds with PLC-gamma1 inh; purified PLC-beta3, fluorogenic substrate fluorescence; inhibition, % at 12.3 µM; 3,300 compounds, 1% hits; in the data active = inhibition above about 11%
# Numbers without * were called inactive; i = inactive; . = not tested or not shown. Cut-off read from the data, not from the text of the source, unless noted: active = inhibition above about 9.5%; inactive = the rest.
SMILES,PLC-gamma1 inh,HGIII-sPLA2 inh,PLCb3 inh,Tb MetRS inh,PLCg1 ctr,PLCbeta3 conf
Cc1ccc(NC(=O)OCCN(C)C(=O)Nc2ccc(C)cc2C)c(C)c1,-1,5,-5,.,.,.
COc1cc(-c2ccc(NC(=O)CN3CCC(C)CC3)c(OC)c2)ccc1NC(=O)CN1CCC(C)CC1,10*,-3,6,-1,-5,-7
CCCCCCCCCCOC(=O)Cn1c(COc2ccc(Cl)cc2)[n+](C)c2ccccc21,13*,-112,-3,0,7,2
C=CCNC(=S)NNc1nc2c(c(=O)[nH]1)C1(CCCC1)Cc1ccccc1-2,-16,19,-22,1,.,.
CN(C(=O)c1cccnc1)c1nc(-c2ccccc2)cs1,9.7*,2,7,-1,-8,-6
CCCCOc1cccc(C(=O)Nc2ccc(N3CCN(CC)CC3)cc2)c1,3,5,11*,1,-1,6
O=C(O)c1ccc(S(=O)(=O)N2CCCc3ccccc32)cc1,9.9*,2,0,-1,-4,1
COc1cc(/C=C2/C(=N)N3OC(C)=CC3=NC2=O)ccc1OC(=O)c1ccco1,-2,-29,-6,-1,.,.
CCN(C(=O)COC(=O)c1ccc(C=O)cc1)c1c(N)n(Cc2ccccc2)c(=O)[nH]c1=O,19*,11,-24,0,0,-13
O=C(O)/C=C1\NC(=O)c2ccccc21,2,0,1,-1,.,.
Cc1cc(C)c2c(c1)/C(=N/NS(=O)(=O)c1ccccc1)CCC2,0,10,11*,0,3,-1
Cn1ncc2nc[nH]c(=O)c21,10*,2,1,-1,-4,-2
CCOC(=O)C1CSCCS(=O)(=O)N1Cc1cccc(Cl)c1 (stereo not given),2,-3,4,.,.,.
Cc1ccccc1C(=O)N(Cc1ccccn1)CC1CCCO1 (stereo not given),-1,-2,0,.,.,.
Cc1ccc(-c2nnc(SCC(=O)Nc3ccc(Oc4ccccc4)cc3)n2-c2ccc(Cl)cc2)cc1,1,0,5,.,.,.
CCOC(=O)CC[C@@]1(C(=O)OCC)C[C@@H](CC(=O)NCc2cccs2)C(=O)N2CCCC=C21,-1,5,0,.,.,.
N/C(=N\OC(=O)CCCc1ccccc1)c1ccccc1,-1,0,-6,0,.,.
COC1CCCCC1Nc1cc(C)ccc1C (stereo not given),9.5*,-8,4,-1,-1,-1
Cc1cc(C)n2c(nc3ccccc32)c1C(=O)NN,i,-6,i,0,.,.
COc1cccc(OCc2nc3ccccc3[nH]2)c1,0,7,-3,1,.,.
CO/N=C/c1cc([N+](=O)[O-])ccc1Sc1ccc(C)cc1,10*,6,4,-1,-14,-14
COc1ccc(CCNC(=O)Cn2ncc3c2-c2cc(C)ccc2OC3)cc1,1,-8,3,.,.,.
CC1CCCN(c2nc(NCc3ccco3)nc(N)c2[N+](=O)[O-])C1 (stereo not given),16*,-36,3,0,0,3
COc1ccc(/C(C)=N/NC(=O)c2nnn(-c3nonc3N)c2CN(C)c2ccccc2)cc1,0,-4,-9,-1,.,.
COc1cc(NS(=O)(=O)c2ccc(NC(=S)NC(C)=O)cc2)nc(OC)n1,16*,9,14*,1,-5,0
SMILES,PLC-gamma1 inh,HGIII-sPLA2 inh,PLCb3 inh,Tb MetRS inh,PLCg1 ctr,PLCbeta3 conf
Cn1ncc2nnn(-c3ccccc3)c(=O)c21,0,-5,2,-1,.,.
O=C(N/N=C1\CCSc2ccc(F)cc21)c1cccnc1,-6,7,-13,0,.,.
Cc1ccc(-n2c(SCC(=O)c3ccc(-c4ccccc4)cc3)nnc2-c2ccc(C(C)(C)C)cc2)cc1,-2,4,-4,.,.,.
COc1ccc(C2SCC(=O)N2CCCN(C)C)cc1 (stereo not given),8,0,13*,-1,-5,0
CCOc1ccc(Nc2nc(-c3cccnc3)cs2)cc1,12*,15,2,0,-5,1
O=C(CCN1CCN(c2ccccc2)CC1)NNC(=O)c1cccc2ccccc12,4,-5,2,0,.,.
COc1cc(CNCCc2ccc(S(N)(=O)=O)cc2)ccc1OCc1ccc(Cl)cc1,5,-25,4,1,.,.
COc1ccc(NC2CCCN(C(=O)CCc3cn[nH]c3)C2)cc1 (stereo not given),10*,7,-9,-1,-3,3
O=C(Nc1cccc([N+](=O)[O-])c1)NC1CCCCN(Cc2ccc(Cl)cc2)C1=O (stereo not given),5,-27,7,.,.,.
c1coc(-c2nnc3sc(Cc4cccs4)nn23)c1,20*,-11,-10,-1,-6,-5
Clc1cccc(CN2CCc3c([nH]c4ccccc34)C2)c1,-31,14,-30,5,.,.
Cc1ccc(C(C(=O)NC2CCCCC2)N(Cc2ccco2)C(=O)C2COc3ccccc3O2)o1 (stereo not given),9.6*,1,-4,-1,9,1
Cc1cc(C(=O)O)c(C)o1,6,4,0,.,.,.
O=C(NCc1ccccc1F)C1CCCN1C(=O)NCc1ccccc1 (stereo not given),4,9,13*,0,4,-1
COCCN1C(=O)c2oc3cc(C)c(C)cc3c(=O)c2C1c1cccc(O)c1 (stereo not given),15*,-9,-1,-1,-8,-2
COc1ccc(C(CNC(=O)c2cc3ccccc3o2)N2CCCCC2)cc1 (stereo not given),2,-2,7,0,.,.
COc1ccc2c(c1)OC(=O)CC2c1cc(OC)c(OC)c(OC)c1 (stereo not given),11*,8,8,-1,-4,-11
CC(Sc1ccc2c(c1)OCCO2)C(=O)Nc1ccc(N2CCOCC2)cc1 (stereo not given),13*,3,-3,1,-5,-1
O=C(Cn1nnc(-c2ccccc2NC(=O)C2CC2)n1)NC1CCCCC1,11*,14,3,-1,-7,-4
CC(NC(C)c1ccccc1Cl)C(=O)Nc1cccc(S(=O)(=O)N2CCCCC2)c1 (stereo not given),9.8*,-12,-5,-1,1,1
CN(C)S(=O)(=O)c1ccc(NC(=O)COC(=O)CC2CC3CCC2C3)cc1 (stereo not given),9.8*,-17,3,0,-7,-3
Fc1ccc(CSc2ncnc3c2oc2ccccc23)cc1,10*,0,4,-1,-6,-5
Cc1cccc(-c2cccc3c4c([nH]c23)[C@@H]2C[C@H](N(C)C(=O)OCc3ccccc3)[C@H]([C@H](C)O)CN2CC4)c1,-176,-7,-243,.,.,.
